M5 antag: blocks acetylcholine activation of human M5 receptor; CHO-hM5 cells, Fluo-8 calcium fluorescence, ACh EC80; inhibition, % at 3 µM; hit rate 0.59% among 360,000; AID 624040;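 active = inhibition above a per-plate cutoff, the mean of that plate's test compounds plus 3 SD, cut at about 27% in these data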;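 also: 0% = acetylcholine EC80 with DMSO and 100% = DMSO without agonist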
Target sequence (P08912 whole entry, looked up): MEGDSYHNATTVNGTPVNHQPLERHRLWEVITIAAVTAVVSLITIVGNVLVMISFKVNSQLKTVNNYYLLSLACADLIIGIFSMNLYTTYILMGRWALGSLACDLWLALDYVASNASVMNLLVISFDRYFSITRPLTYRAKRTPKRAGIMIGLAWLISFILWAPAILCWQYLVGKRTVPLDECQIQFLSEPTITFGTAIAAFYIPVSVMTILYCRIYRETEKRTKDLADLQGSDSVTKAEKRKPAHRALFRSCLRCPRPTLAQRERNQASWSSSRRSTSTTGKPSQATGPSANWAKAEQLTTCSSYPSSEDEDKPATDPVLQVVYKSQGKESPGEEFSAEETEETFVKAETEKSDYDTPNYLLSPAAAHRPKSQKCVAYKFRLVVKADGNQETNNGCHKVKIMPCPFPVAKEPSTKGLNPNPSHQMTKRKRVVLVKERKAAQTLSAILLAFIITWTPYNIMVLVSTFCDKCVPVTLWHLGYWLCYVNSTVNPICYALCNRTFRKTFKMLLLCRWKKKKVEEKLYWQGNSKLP
CHO-K1 Ca PAM: counter-screen for M1 PAMs: effect in parental CHO-K1 cells | AID 602247 | ATP EC20, Fluo-8 calcium fluorescence; 0% at ATP EC20, 100% at ATP max | activation, % at 3 µM | hit rate 0.02% among 360,000;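 active = activation above the run cutoff, the mean activation of all test compounds plus 3 SD, cut at about 40% in these data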;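 also: peak over basal fluorescence ratio in a 140 s read after ATP addition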
CHO-K1 Ca antag: M1 antagonist counterscreen hit in parental CHO-K1 cells | inhibition, % at 3 µM | ATP-induced calcium, Fluo-8 fluorescence | hit rate 0.6% among 360,000;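 active = inhibition above a per-plate cutoff, the plate's mean sample inhibition plus 3 SD, cut at about 24% in these data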;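 also: 0% = DMSO plus EC80 ATP and 100% = DMSO alone without ATP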
M5 PAM: positive allosteric modulators of human muscarinic M5 receptor; P08912; activation, % at 3 µM; CHO-K1 hM5, Fluo-8 calcium, ACh EC20 PAM; 0% = ACh EC20, 100% = ACh EC100; AID 624038; hit rate 0.3% among 360,000;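 active = activation above the run cutoff, the mean activation of all test compounds plus 3 SD, cut at about 18% in these data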
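System – CHO-K1 hM5 cells · Compound – 3 µM, single dose · Incubation – compound preincubation 140 s before EC20 acetylcholine addition · Technique – Fluo-8 calcium fluorescence · Measure – Max/basal fluorescence ratio as % of EC20–EC100 ACh window · Benchmarks – low control EC20 acetylcholine (0%), high control EC100 acetylcholine (100%) · Replication – singlicate, one well per test compound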
CHRM5 agonist: CHRM5 agonism in calcium assay. P08912. CHO-K1 hM5 cells, Fluo-8 calcium fluorescence; 0% DMSO wells, 100% maximal acetylcholine response. activation, % at 3 µM. hit rate 0.19% among 360,000;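 active = activation above the run's mean over test compounds plus 3 SD, cut at about 23% in these data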;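 also: signal is peak over basal fluorescence ratio across the kinetic read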
CHO-K1 Ca ag: M1 agonist counterscreen hit in parental CHO-K1 cells. Fluo-8 calcium fluorescence; scaled to maximal ATP response, vehicle zero. activation, % at 3 µM. hit rate 0.48% among 360,000. AID 602248; in the data active = activation above about 15%;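 also: untransfected CHO-K1 host cells lacking M1 receptor as counterscreen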
An asterisk follows results filed as active; ! = not confirmed by another sample. The list is not random: actives were taken first. Their share in the collection is about 1.7%.

SMILES | M5 antag | CHO-K1 Ca PAM | CHO-K1 Ca antag | M5 PAM | CHRM5 agonist | CHO-K1 Ca ag
COc1ccc(CCNC(=O)c2cc3sc(Cl)cc3n2C)cc1OC | 1 | -2 | 24* | -2 | -1 | 0
Oc1cc(-c2cccnc2)cc2cccnc12 | 16 | -19 | 72* | -3 | -1 | -1
C/C(=C\C(=O)N1CCc2ccccc21)C(=O)O | -1 | 0 | -8 | 4 | -5 | 0
Cc1ccc(NC(=O)CSc2ncn[nH]2)cc1 | 11 | 7 | 11 | -5 | -4 | 19*
CC(C)C[C@H]1CN(CCCC[C@@H]2CNC(=O)C(=O)N2CCc2ccccc2)C(=O)C(=O)N1CCC1CCCCC1 | -1 | -11 | 1 | 1 | -2 | 0
O=[N+]([O-])c1cccc(SSc2cccc([N+](=O)[O-])c2)c1 | 13 | 12 | -3 | 12 | 26* | 0
CCOc1ccc(NC(=O)Cn2nnc(C(=O)NCc3ccc(OC)cc3)c2N)cc1 | 19 | -4 | -9 | -5 | -7 | 2
CN(C)CCCn1c(=O)n(Cc2ccco2)c(=O)c2c3c(sc21)CCCCC3 | -9 | 10 | -8 | 18* | -3 | 2
Cn1c(/C(C#N)=C/c2ccc(-c3ccc(S(N)(=O)=O)cc3)o2)nc2ccccc21 | 8 | 14 | 17 | -11 | 7 | 22*
COc1ccc(C(=O)N2CCc3cc(OC)c(OC)cc3C2c2ccc(OC)c(OC)c2)cc1 (stereo unspecified) | 1 | -8 | 24* | 1 | -4 | 0
COC(=O)C1=C(N)Oc2cc(C)n(Cc3cccnc3)c(=O)c2C1c1ccccc1OC (stereo unspecified) | -2 | -7 | 26* | -1 | -1 | 0
Cc1cc(C(=O)CN2C(=O)NC(C)(c3ccc(F)c(F)c3)C2=O)c(C)n1C1CC1 (stereo unspecified) | 1 | 21 | -2 | -2 | 22 | 12
O=C(c1ccc(-n2c(SCc3cccc(F)c3)nc3ccccc3c2=O)cc1)N1CCOCC1 | 0 | 6 | 1 | -3 | -1 | 0
CN1CCN(C(=O)c2ccc(COc3cc(Cl)ccc3Cl)o2)CC1 | 24 | -10 | 3 | -5 | -6 | 1
Cc1c(OCC(=O)N(C)C)ccc2c3c(c(=O)oc12)CCCCC3 | 4 | -13 | 25* | -1 | -2 | 1
CC(C)OC(=O)/C(C#N)=C\c1cccnc1 | 4 | -7 | -14 | 4 | 1 | 0
CS(=O)(=O)c1ccc(Cl)c(NC(=O)CCNC(=O)c2ccco2)c1 | -2 | 18 | -13 | 1 | -3 | 1
CCN1/C(=C/C(C)=C/c2sc3ccccc3[n+]2CC)Sc2ccccc21 | 42* | -8 | 34* | -18 | 3 | 20*!
CN1C(=CC=C2C=C(I)C(=O)C(I)=C2)C(C)(C)c2ccccc21 | 4 | -18 | 3 | 2 | 11 | 5
CC1(C)CC(=O)C2=C(C1)NC(=O)CC2c1ccc(F)cc1 (stereo unspecified) | 9 | -5 | 1 | -6 | -2 | 0
COc1ccc([C@H]2CC(=O)C[C@@H](CCn3ccnn3)O2)cc1 | -12 | 3 | -3 | 4 | 2 | 0
COC(=O)c1c(N)nc(C)n1-c1ccc(OC)cc1 | 4 | -6 | 25* | -3 | 1 | 0
Cc1noc(C)c1CN(C(=S)NC(C)C)c1ccccc1 | -2 | 22 | -9 | 3 | -5 | 1
N#Cc1ccc(/C=N/NC(=O)CCc2ccc(S(=O)(=O)N3CCOCC3)cc2)cc1 | 3 | 4 | 1 | 1 | -5 | 0
COc1ccc(CNS(=O)(=O)NCc2ccc(C)cc2)cc1OC | 6 | 3 | 15 | -6 | 2 | 19*
O=[N+]([O-])c1ccc(N=Nc2c(Cl)cc(O)cc2Cl)cc1 | 30* | -22 | 40* | -21 | 12 | 17*
OCCN(CCCn1c(C(F)(F)F)nc2ccccc21)c1nc(CN2CCCCC2)cs1 | -4 | 9 | -7 | 6 | -8 | 1
CCOc1ccc2[nH]c3c(N4CCc5ccccc5C4)ncnc3c2c1 | 17 | 7 | -5 | -9 | -7 | 2

Screening results: PubChem BioAssay, The Scripps Research Institute Molecular Screening Center
